In ChEMBL document CHEMBL5303300, “EUbOPEN Chemogenomics Library - Multiplex” (2023):
Values joined by “and” are separate entries in the source; they are usually repeats but may differ in a detail not shown here. Equal entries are not always repeated.

System: Fibroblast
Experiment: Multiplex assay against human fibroblast
Type: toxicity, cell-based
Conditions: number of replicates 2
Procedure, shortened: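 Compound was added to live cells that had been stained at seeding with Hoechst33342, BioTracker Green Microtubule Cytoskeleton Dye, MitoTracker Red and Annexin V Alexa Fluor 680, and imaging followed on a CQ1 microscope at 37°C and 5% CO2. CellPathfinder machine-learning gating divided cells into Hoechst high-intensity objects or normal cells, normal cells into healthy, pyknosed or fragmented nuclei, and pyknosed cells into mitotic or apoptotic. Tubulin, mitochondrial-mass and membrane-permeability phenotypes are per cents of healthy-nucleus cells.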

[1] = 12 h, 1 µM, compound concentration 1 uM
[2] = 12 h, 10 µM, compound concentration 10 uM
[3] = 24 h, 1 µM, compound concentration 1 uM
[4] = 24 h, 10 µM, compound concentration 10 uM
[5] = 48 h, 1 µM, compound concentration 1 uM
[6] = 48 h, 10 µM, compound concentration 10 uM

Compound: C[C@H](N)Cn1ccc2cc(F)c(Cl)cc21.O=C(O)/C=C/C(=O)O
- Population Apoptotic (%) [1]: 44% and 40%
- Population Fragmented Nuclei (%) [1]: 14%
- Population Healthy Nuclei (%) [1]: 74% and 61%
- Population Hoechst High Intensity Objects (%) [1]: 0%
- Population Membrane Permeable-Phenotype (%) [1]: 5% and 6%
- Population Mitochondria Different-Phenotype (%) [1]: 0% and 1%
- Population Mitotic Cells (%) [1]: 55% and 60%
- Population Normal (%) [1]: 100%
- Population Pyknosed Nuclei (%) [1]: 11% and 24%
- Population Tubulin-Different-Phenotype (%) [1]: 14% and 11%
- Total Cell Count [1]: 252 and 208
- Population Apoptotic (%) [2]: 45% and 37%
- Population Fragmented Nuclei (%) [2]: 14% and 22%
- Population Healthy Nuclei (%) [2]: 69% and 58%
- Population Hoechst High Intensity Objects (%) [2]: 0%
- Population Membrane Permeable-Phenotype (%) [2]: 11% and 12%
- Population Mitochondria Different-Phenotype (%) [2]: 3% and 6%
- Population Mitotic Cells (%) [2]: 54% and 62%
- Population Normal (%) [2]: 100%
- Population Pyknosed Nuclei (%) [2]: 16% and 19%
- Population Tubulin-Different-Phenotype (%) [2]: 24% and 26%
- Total Cell Count [2]: 189 and 184
- Population Apoptotic (%) [3]: 42% and 68%
- Population Healthy Nuclei (%) [3]: 25% and 72%
- Population Hoechst High Intensity Objects (%) [3]: 1% and 0%
- Population Mitochondria Different-Phenotype (%) [3]: 2% and 1%
- Population Mitotic Cells (%) [3]: 57% and 31%
- Population Normal (%) [3]: 98% and 99%
- Population Pyknosed Nuclei (%) [3]: 23% and 11%
- Total Cell Count [3]: 149 and 256
- Population Apoptotic (%) [4]: 53% and 51%
- Population Fragmented Nuclei (%) [4]: 24% and 28%
- Population Healthy Nuclei (%) [4]: 63% and 56%
- Population Hoechst High Intensity Objects (%) [4]: 0%
- Population Membrane Permeable-Phenotype (%) [4]: 4% and 7%
- Population Mitochondria Different-Phenotype (%) [4]: 0% and 5%
- Population Mitotic Cells (%) [4]: 46% and 48%
- Population Normal (%) [4]: 99% and 100%
- Population Pyknosed Nuclei (%) [4]: 12% and 14%
- Population Tubulin-Different-Phenotype (%) [4]: 23% and 28%
- Total Cell Count [4]: 208
- Population Apoptotic (%) [5]: 65% and 56%
- Population Fragmented Nuclei (%) [5]: 18% and 21%
- Population Healthy Nuclei (%) [5]: 67% and 59%
- Population Hoechst High Intensity Objects (%) [5]: 0%
- Population Membrane Permeable-Phenotype (%) [5]: 4% and 5%
- Population Mitochondria Different-Phenotype (%) [5]: 0% and 1%
- Population Mitotic Cells (%) [5]: 34% and 43%
- Population Normal (%) [5]: 100% and 99%
- Population Pyknosed Nuclei (%) [5]: 13% and 18%
- Population Tubulin-Different-Phenotype (%) [5]: 7% and 9%
- Total Cell Count [5]: 258 and 233
- Population Apoptotic (%) [6]: 60% and 65%
- Population Fragmented Nuclei (%) [6]: 33% and 30%
- Population Healthy Nuclei (%) [6]: 58% and 60%
- Population Hoechst High Intensity Objects (%) [6]: 0%
- Population Membrane Permeable-Phenotype (%) [6]: 4% and 6%
- Population Mitochondria Different-Phenotype (%) [6]: 0% and 1%
- Population Mitotic Cells (%) [6]: 40% and 35%
- Population Normal (%) [6]: 99%
- Population Pyknosed Nuclei (%) [6]: 7% and 9%
- Population Tubulin-Different-Phenotype (%) [6]: 22% and 18%
- Total Cell Count [6]: 255 and 217

Compound: CN1CCN(c2ccc(-n3cc(-c4ccncc4OCC4CCNCC4)cn3)cc2)CC1
- Population Apoptotic (%) [1]: 44%
- Population Fragmented Nuclei (%) [1]: 13% and 12%
- Population Healthy Nuclei (%) [1]: 58% and 71%
- Population Hoechst High Intensity Objects (%) [1]: 0%
- Population Membrane Permeable-Phenotype (%) [1]: 3% and 8%
- Population Mitochondria Different-Phenotype (%) [1]: 2% and 0%
- Population Mitotic Cells (%) [1]: 55%
- Population Normal (%) [1]: 100%
- Population Pyknosed Nuclei (%) [1]: 27% and 16%
- Population Tubulin-Different-Phenotype (%) [1]: 15% and 14%
- Total Cell Count [1]: 131 and 173
- Population Apoptotic (%) [2]: 38% and 75%
- Population Fragmented Nuclei (%) [2]: 13% and 25%
- Population Healthy Nuclei (%) [2]: 72% and 63%
- Population Hoechst High Intensity Objects (%) [2]: 0%
- Population Membrane Permeable-Phenotype (%) [2]: 2% and 4%
- Population Mitochondria Different-Phenotype (%) [2]: 1% and 3%
- Population Mitotic Cells (%) [2]: 61% and 25%
- Population Normal (%) [2]: 100%
- Population Pyknosed Nuclei (%) [2]: 14% and 10%
- Population Tubulin-Different-Phenotype (%) [2]: 34% and 31%
- Total Cell Count [2]: 179 and 182
- Population Apoptotic (%) [3]: 56% and 48%
- Population Fragmented Nuclei (%) [3]: 13% and 14%
- Population Healthy Nuclei (%) [3]: 58% and 68%
- Population Hoechst High Intensity Objects (%) [3]: 0%
- Population Membrane Permeable-Phenotype (%) [3]: 7% and 9%
- Population Mitochondria Different-Phenotype (%) [3]: 2% and 1%
- Population Mitotic Cells (%) [3]: 43% and 51%
- Population Normal (%) [3]: 100%
- Population Pyknosed Nuclei (%) [3]: 28% and 17%
- Population Tubulin-Different-Phenotype (%) [3]: 17% and 13%
- Total Cell Count [3]: 131 and 178
- Population Apoptotic (%) [4]: 39% and 47%
- Population Fragmented Nuclei (%) [4]: 20% and 26%
- Population Healthy Nuclei (%) [4]: 65% and 61%
- Population Hoechst High Intensity Objects (%) [4]: 0%
- Population Membrane Permeable-Phenotype (%) [4]: 8% and 5%
- Population Mitochondria Different-Phenotype (%) [4]: 7% and 13%
- Population Mitotic Cells (%) [4]: 60% and 52%
- Population Normal (%) [4]: 100%
- Population Pyknosed Nuclei (%) [4]: 14% and 11%
- Population Tubulin-Different-Phenotype (%) [4]: 52% and 44%
- Total Cell Count [4]: 189 and 192
- Population Apoptotic (%) [5]: 75% and 66%
- Population Fragmented Nuclei (%) [5]: 21% and 16%
- Population Healthy Nuclei (%) [5]: 61% and 72%
- Population Hoechst High Intensity Objects (%) [5]: 0%
- Population Membrane Permeable-Phenotype (%) [5]: 10% and 4%
- Population Mitochondria Different-Phenotype (%) [5]: 1% and 0%
- Population Mitotic Cells (%) [5]: 25% and 33%
- Population Normal (%) [5]: 100%
- Population Pyknosed Nuclei (%) [5]: 16% and 10%
- Population Tubulin-Different-Phenotype (%) [5]: 17% and 10%
- Total Cell Count [5]: 142 and 191
- Population Apoptotic (%) [6]: 76% and 73%
- Population Fragmented Nuclei (%) [6]: 31% and 30%
- Population Healthy Nuclei (%) [6]: 54% and 61%
- Population Hoechst High Intensity Objects (%) [6]: 0%
- Population Membrane Permeable-Phenotype (%) [6]: 2% and 4%
- Population Mitochondria Different-Phenotype (%) [6]: 11% and 13%
- Population Mitotic Cells (%) [6]: 23% and 26%
- Population Normal (%) [6]: 99% and 100%
- Population Pyknosed Nuclei (%) [6]: 14% and 7%
- Population Tubulin-Different-Phenotype (%) [6]: 59% and 48%
- Total Cell Count [6]: 212 and 189
